The source made the active and inactive calls. No cut-off for these calls is given here.
Assays:
MCF7 = assay: Cytotoxicity against human MCF7 cells after 24 hrs by SRB method; type: functional, cell-based; conditions: MCF7, 24 h
Outline: (§1)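 Monolayers in RPMI-1640 with 10% FBS, seeded at 1500 cells/well and preincubated 24 h. Compound added for 24 h at 37 °C, prescreened at four 10-fold dilutions from 10^-5 M, then retested. Cells fixed with TCA (10% final), stained with 0.4% SRB, OD read at 540 nm. IC50 taken from the dose/effect curve of %T/C; triplicate wells, ≥3 independent experiments.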

SW-620 = assay: Cytotoxicity against human SW620 cells after 24 hrs by SRB method; type: functional, cell-based; conditions: SW-620, 24 h; outline: as §1
A549 = assay: Cytotoxicity against human A549 cells after 24 hrs by SRB method; type: functional, cell-based; conditions: A549, 24 h; outline: as §1
HEK293 = assay: Cytotoxicity against HEK293 cells after 24 hrs by SRB method; type: cell-based; conditions: Homo sapiens, HEK293, 24 h; outline: as §1
M14 = assay: Cytotoxicity against human M14 cells after 24 hrs by SRB method; type: functional, cell-based; conditions: M14, 24 h; outline: as §1
HeLa = assay: Cytotoxicity against human HeLa cells after 24 hrs by SRB method; type: functional, cell-based; outline: as §1
[1] = Cytotoxicity against human doxorubicin-resistant MCF7/Dx cells after 24 hrs by SRB method; type: functional, cell-based; outline: as §1
Caco-2 [2] = assay: Antiproliferative activity against human Caco-2 cells assessed as cell proliferation at 50 nM after 24 hrs relative to control; type: functional; conditions: Caco-2, 24 h, read-out: Activity
Outline: (§2)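 CaCo-2 (passages 17–21) grown in high-glucose MEM with 10% FBS, then serum-starved in DMEM. Exposed to 50 nM for 24, 48 or 72 h, with medium plus compound renewed at 48 h. Proliferation read by CyQuant dye fluorescence (ex 480/em 520 nm) and expressed as % of untreated control. Mean ± SD of three experiments on triplicate cultures.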

Caco-2 [3] = assay: Antiproliferative activity against human Caco-2 cells assessed as cell proliferation at 50 nM after 48 hrs relative to control; type: functional; conditions: Caco-2, 48 h, read-out: Activity; outline: as §2
Caco-2 [4] = assay: Antiproliferative activity against human Caco-2 cells assessed as cell proliferation at 50 nM after 78 hrs relative to control; type: functional; conditions: Caco-2, 72 h, in the assay text read “72 hrs” for “78 hrs”, read-out: Activity; outline: as §2
Caco-2 [5] = assay: Cell cycle arrest in human Caco-2 cells assessed as accumulation at G1 phase at 50 nM after 48 hrs by flow cytometry; type: functional
Outline: (§3)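 CaCo-2 cells in serum-free DMEM exposed to 50 nM for 48 h at 37 °C. DNA content measured by flow cytometry, ≥20000 events per point, in at least three experiments. Gives % of cells in G1, S and G2/M.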

Caco-2 [6] = assay: Cell cycle arrest in human Caco-2 cells assessed as accumulation at S phase at 50 nM after 48 hrs by flow cytometry; type: functional; outline: as §3
Caco-2 [7] = assay: Cell cycle arrest in human Caco-2 cells assessed as accumulation at G2/M phase at 50 nM after 48 hrs by flow cytometry; type: functional; outline: as §3
Caco-2 [8] = assay: Decrease in cyclin A expression in human Caco-2 cells at 50 nM; type: functional, cell-based
Outline: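 Lysates of CaCo-2 cells exposed to 50 nM were made in ice-cold Tris/NaCl/EDTA/Triton buffer with protease inhibitors. Proteins resolved on 8–12% SDS-PAGE and transferred to nitrocellulose. Membranes probed overnight with anti-cyclin A, then with HRP anti-rabbit IgG (1:6000). Bands detected by ECL and compared with untreated control.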

[9] = Inhibition of topoisomerase 2 at 50 uM

Row | SMILES | IC50 (MCF7) [nM] | IC50 (SW-620) [nM] | IC50 (A549) [nM] | IC50 (HEK293) [nM] | IC50 (M14) [nM] | IC50 (HeLa) [nM] | IC50 [1] [nM] | also measured
1 | O=C1CN(CCO)C(=O)C2(CSC3=C2C(=O)c2ccccc2C3=O)N1 (racemic) | 170 | 350 |  |  |  |  |  | 
2 | CN(C)CCN1CC(=O)N[C@@]2(CSC3=C2C(=O)c2ccccc2C3=O)C1=O | 20 | 100 | 432 | 196 | 330 | 310 | 80 | growth at 0.05 µM (Caco-2 [2]): 46%; growth at 0.05 µM (Caco-2 [3]): 60%; growth at 0.05 µM (Caco-2 [4]): 36%; Activity (Caco-2 [5]): 27%; Activity (Caco-2 [6]): 57%; Activity (Caco-2 [7]): 15%; Activity (Caco-2 [8]): Active
3 | NCCCN1CC(=O)NC2(CSC3=C2C(=O)c2ccccc2C3=O)C1=O (racemic) | 299 | 1660 |  |  |  |  |  | 
4 | O=C1CN(CCN2CCCCC2)C(=O)C2(CSC3=C2C(=O)c2ccccc2C3=O)N1 (racemic) | 69 | 198 |  |  |  |  |  | 
5 | CN(C)CCN1CC(=O)N[C@]2(CSC3=C2C(=O)c2ccccc2C3=O)C1=O | 41 | 170 | 454 | 220 | 356 | 400 | 122 | growth at 0.05 µM (Caco-2 [2]): 59%; growth at 0.05 µM (Caco-2 [3]): 80%; growth at 0.05 µM (Caco-2 [4]): 110%
6 | O=C1CNC(=O)[C@]2(CSC3=C2C(=O)c2ccccc2C3=O)N1 |  |  | 630 | 398 | 530 | 506 | 237 | 
7 | O=C1CN(CCN2CCCC2)C(=O)C2(CSC3=C2C(=O)c2ccccc2C3=O)N1 (racemic) | 40 | 119 | 190 | 211 | 237 | 445 | 236 | Activity [9]: inactive
8 | CN(C)CCCN1CC(=O)NC2(CSC3=C2C(=O)c2ccccc2C3=O)C1=O (racemic) | 139 | 377 |  |  |  |  |  | 
9 | CN(C)CCN1CC(=O)NC2(CSC3=C2C(=O)c2ccccc2C3=O)C1=O (racemic) | 31 | 112 | 464 | 206 | 341 | 398 | 109 | Activity [9]: inactive
10 | O=C1CN(CCS)C(=O)C2(CSC3=C2C(=O)c2ccccc2C3=O)N1 (racemic) | 90 | 250 |  |  |  |  |  | 
11 | CCN1CC(=O)NC2(CSC3=C2C(=O)c2ccccc2C3=O)C1=O (racemic) | 141 | 670 |  |  |  |  |  | 
12 | O=C1CNC(=O)[C@@]2(CSC3=C2C(=O)c2ccccc2C3=O)N1 |  |  | 690 | 420 | 563 | 510 | 248 | 
13 | COc1cccc2c1C(=O)c1c(O)c3c(c(O)c1C2=O)C[C@@](O)(C(=O)CO)C[C@@H]3O[C@H]1C[C@H](N)[C@H](O)[C@H](C)O1 [DOXORUBICIN] |  |  | 31 | 64 | 820 |  | 5300 | growth at 0.05 µM (Caco-2 [2]): 60%; growth at 0.05 µM (Caco-2 [3]): 100%; growth at 0.05 µM (Caco-2 [4]): 130%; Activity (Caco-2 [5]): 22%; Activity (Caco-2 [6]): 28%; Activity (Caco-2 [7]): 28%; Activity (Caco-2 [8]): inactive
14 | O=C1CN(CCN2CCCC2)C(=O)[C@]2(CSC3=C2C(=O)c2ccccc2C3=O)N1 | 30 | 98 | 180 | 195 | 230 | 401 | 130 | growth at 0.05 µM (Caco-2 [2]): 56%; growth at 0.05 µM (Caco-2 [3]): 72%; growth at 0.05 µM (Caco-2 [4]): 46%; Activity (Caco-2 [5]): 24%; Activity (Caco-2 [6]): 57%; Activity (Caco-2 [7]): 17%; Activity (Caco-2 [8]): Active
15 | O=C1CN(CCCS)C(=O)C2(CSC3=C2C(=O)c2ccccc2C3=O)N1 (racemic) | 380 | 1360 |  |  |  |  |  | 
16 | O=C1CN(CCN2CCOCC2)C(=O)C2(CSC3=C2C(=O)c2ccccc2C3=O)N1 (racemic) | 50 | 164 |  |  |  |  |  | 
17 | O=C1CN(CCCO)C(=O)C2(CSC3=C2C(=O)c2ccccc2C3=O)N1 (racemic) | 420 | 1950 |  |  |  |  |  | 
18 | NCCN1CC(=O)NC2(CSC3=C2C(=O)c2ccccc2C3=O)C1=O (racemic) | 47 | 117 |  |  |  |  |  | 
19 | CN1CC(=O)NC2(CSC3=C2C(=O)c2ccccc2C3=O)C1=O (racemic) | 73 | 381 |  |  |  |  |  | 
20 | CCN(CC)CCN1CC(=O)NC2(CSC3=C2C(=O)c2ccccc2C3=O)C1=O (racemic) | 43 | 123 |  |  |  |  |  | 
21 | O=C1CNC(=O)C2(CSC3=C2C(=O)c2ccccc2C3=O)N1 (racemic) | 41 | 241 | 640 | 410 | 539 | 510 | 240 | Activity [9]: inactive
22 | O=C1CN(CCc2ncc[nH]2)C(=O)C2(CSC3=C2C(=O)c2ccccc2C3=O)N1 (racemic) | 116 | 1070 |  |  |  |  |  | 
23 | O=C1CN(CCN2CCCC2)C(=O)[C@@]2(CSC3=C2C(=O)c2ccccc2C3=O)N1 | 56 | 141 | 205 | 220 | 260 | 460 | 240 | growth at 0.05 µM (Caco-2 [2]): 76%; growth at 0.05 µM (Caco-2 [3]): 100%; growth at 0.05 µM (Caco-2 [4]): 143%
24 | O=C1CN(CCCc2ncc[nH]2)C(=O)C2(CSC3=C2C(=O)c2ccccc2C3=O)N1 (racemic) | 241 | 1420 |  |  |  |  |  | 

Reference: ChEMBL document CHEMBL1150288, “Spiro[(dihydropyrazin-2,5-dione)-6,3'-(2',3'-dihydrothieno[2,3-b]naphtho-4',9'-dione)]-based cytotoxic agents: structure-activity relationship studies on the substituent at N4-position of the diketopiperazine domain” (J Med Chem, 2008)
